According to ChEMBL document CHEMBL1157314, “Antibacterial, partially acetylated oligorhamnosides from Cleistopholis patens” (2006):
Values after ≈ are worked out from the molar mass of the structure shown.

Columns and labels:
Assay type in all cases: functional
Staphylococcus aureus [1] = assay: Antibacterial activity against linezolid-resistant Staphylococcus aureus 106-12591A isolate after 24 hrs by broth microdilution method
How it was run: (§1)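 Broth microdilution following NCCLS M7-A6 (2003), with inoculum at the recommended densities. Isolates were placed into panel wells with an autoinoculator and grown in cation-adjusted Mueller-Hinton broth at 35°C in ambient air for overnight to 24 h. Panels were read by eye, and the MIC was taken as no visible growth.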

Staphylococcus aureus [2] = assay: Antibacterial activity against methicillin-resistant Staphylococcus aureus ATCC 33591 after 24 hrs by broth microdilution method; settings: ATCC 33591, 24 h; how it was run: as §1
Staphylococcus aureus [3] = assay: Antibacterial activity against methicillin-resistant Staphylococcus aureus 78-13607A after 24 hrs by broth microdilution method; how it was run: as §1
Staphylococcus aureus [4] = assay: Antibacterial activity against oxacillin-susceptible Staphylococcus aureus ATCC 29213 after 24 hrs by broth microdilution method; settings: ATCC 29213, 24 h; how it was run: as §1
Staphylococcus aureus [5] = assay: Antibacterial activity against oxacillin-resistant Staphylococcus aureus ATCC 33591 after 24 hrs by broth microdilution method; settings: ATCC 33591, 24 h; how it was run: as §1
[6] = system: Staphylococcus epidermidis; assay: Antibacterial activity against oxacillin-susceptible Staphylococcus epidermidis isolate 12-1788A isolate after 24 hrs by broth microdilution method
[7] = system: Staphylococcus haemolyticus; assay: Antibacterial activity against oxacillin-resistant Staphylococcus haemolyticus 107-1240C isolate after 24 hrs by broth microdilution method; how it was run: as §1
Enterococcus faecalis [8] = assay: Antibacterial activity against ampicillin and vancomycin-susceptible Enterococcus faecalis ATCC 29212 after 24 hrs by broth microdilution method; settings: ATCC 29212, 24 h; how it was run: as §1
Enterococcus faecium [9] = assay: Antibacterial activity against ampicillin and vancomycin-resistant Enterococcus faecium 24-45A isolate after 24 hrs by broth microdilution method; how it was run: as §1
Streptococcus pneumoniae [10] = assay: Antibacterial activity against penicillin-intermediate resistant Streptococcus pneumoniae ATCC 49619 after 24 hrs by broth microdilution method; settings: ATCC 49619, 24 h; how it was run: as §1
Streptococcus pneumoniae [11] = assay: Antibacterial activity against penicillin-resistant Streptococcus pneumoniae 33-50B isolate after 24 hrs by broth microdilution method; how it was run: as §1
Corynebacterium jeikeium = assay: Antibacterial activity against Corynebacterium jeikeium 15-196A isolate after 24 hrs by broth microdilution method
How it was run: (§2)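 Broth microdilution following NCCLS M7-A6 (2003) inocula; isolates transferred aseptically into panel wells with an autoinoculator; cation-adjusted Mueller-Hinton broth; incubated overnight to 24 h at 35°C in ambient air; panels read by eye, MIC taken as lowest concentration with no visible growth.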

Bacillus cereus = assay: Antibacterial activity against Bacillus cereus 24-59A isolate after 24 hrs by broth microdilution method
Streptococcus pyogenes = assay: Antibacterial activity against erythromycin-resistant Streptococcus pyogenes 91-8747 isolate after 24 hrs by broth microdilution method; how it was run: as §1
Streptococcus mitis = assay: Antibacterial activity against penicillin-resistant Streptococcus mitis 61-2900C isolate after 24 hrs by broth microdilution method; how it was run: as §1
Pseudomonas aeruginosa = assay: Antibacterial activity against sPseudomonas aeruginosa ATCC 27853 after 24 hrs by broth microdilution method; settings: ATCC 27853, 24 h; how it was run: as §2
Escherichia coli = assay: Antibacterial activity against sEscherichia coli ATCC 25922 after 24 hrs by broth microdilution method; settings: ATCC 25922, 24 h; how it was run: as §2
Staphylococcus aureus [12] = assay: Antibacterial activity against mupirocin-resistant Staphylococcus aureus 4-90A isolate after 24 hrs by broth microdilution method; how it was run: as §1
Staphylococcus aureus [13] = assay: Antibacterial activity against quinupristin/dalfopristin-resistant Staphylococcus aureus 300-12053A isolate after 24 hrs by broth microdilution method; how it was run: as §1
Staphylococcus [14] = assay: Antibacterial activity against mupirocin-resistant coagulase negative Staphylococcus 63-18A isolate after 24 hrs by broth microdilution method; how it was run: as §1
Staphylococcus [15] = assay: Antibacterial activity against quinupristin/dalfopristin-resistant coagulase negative Staphylococcus 90-10840A isolate after 24 hrs by broth microdilution method; how it was run: as §1
Staphylococcus [16] = assay: Antibacterial activity against coagulase negative linezolid-resistant Staphylococcus 82-1645A isolate after 24 hrs by broth microdilution method; how it was run: as §1
Enterococcus faecalis [17] = assay: Antibacterial activity against vancomycin-resistant Enterococcus faecalis 48-22D isolate with vanA phenotype after 24 hrs by broth microdilution method; how it was run: as §1
Enterococcus faecalis [18] = assay: Antibacterial activity against vancomycin-resistant Enterococcus faecalis 82-876D with vanB phenotype isolate after 24 hrs by broth microdilution method; how it was run: as §1
Enterococcus faecalis [19] = assay: Antibacterial activity against linezolid-resistant Enterococcus faecalis 15-5341 isolate after 24 hrs by broth microdilution method; how it was run: as §1
Enterococcus faecalis [20] = assay: Antibacterial activity against gentamycin and streptomycin-resistant Enterococcus faecalis 39-11D isolate after 24 hrs by broth microdilution method; how it was run: as §1
Enterococcus faecium [21] = assay: Antibacterial activity against vancomycin-resistant Enterococcus faecium 103-1232D isolate with vanB phenotype after 24 hrs by broth microdilution method; how it was run: as §1
Enterococcus faecium [22] = assay: Antibacterial activity against vancomycin-resistant Enterococcus faecium 15-206A isolate with vanA phenotype after 24 hrs by broth microdilution method; how it was run: as §1
Enterococcus faecium [23] = assay: Antibacterial activity against linezolid-resistant Enterococcus faecium 11-4103A isolate after 24 hrs by broth microdilution method; how it was run: as §1
Enterococcus faecium [24] = assay: Antibacterial activity against quinupristin/dalfopristin-resistant Enterococcus faecium 65-1208A isolate after 24 hrs by broth microdilution method; how it was run: as §1
Bacillus sp. [25] = assay: Antibacterial activity against tetracycline-resistant Bacillus sp. 107-1461D isolate after 24 hrs by broth microdilution method; settings: Bacillus sp. (in: firmicutes); how it was run: as §1
Bacillus sp. [26] = assay: Antibacterial activity against trimethoprim/sulfamethaxazole-resistant Bacillus sp. 67-1057A isolate after 24 hrs by broth microdilution method; settings: Bacillus sp. (in: firmicutes); how it was run: as §1
Bacillus sp. [27] = assay: Antibacterial activity against erythromycin-resistant Bacillus sp. 32-2406A isolate after 24 hrs by broth microdilution method; settings: Bacillus sp. (in: firmicutes); how it was run: as §1
Streptococcus pneumoniae [28] = assay: Antibacterial activity against multidrug resistant Streptococcus pneumoniae 68-2307B isolate after 24 hrs by broth microdilution method; how it was run: as §1
Streptococcus pneumoniae [29] = assay: Antibacterial activity against erythromycin and clindamycin-resistant Streptococcus pneumoniae 4-38B isolate after 24 hrs by broth microdilution method; how it was run: as §1
Streptococcus pneumoniae [30] = assay: Antibacterial activity against erythromycin-resistant and clindamycin-susceptible Streptococcus pneumoniae 35-405B isolate after 24 hrs by broth microdilution method; how it was run: as §1
Streptococcus pneumoniae [31] = assay: Antibacterial activity against levofloxacin-resistant Streptococcus pneumoniae 2-2784A isolate after 24 hrs by broth microdilution method; how it was run: as §1
Corynebacterium sp. [32] = assay: Antibacterial activity against doxycyclin-resistant Corynebacterium sp. 105-1513C isolate after 24 hrs by broth microdilution method; how it was run: as §1
Corynebacterium sp. [33] = assay: Antibacterial activity against streptomycin-resistant Corynebacterium sp. 61-5454A isolate after 24 hrs by broth microdilution method; how it was run: as §1
Corynebacterium sp. [34] = assay: Antibacterial activity against rifampin-resistant Corynebacterium sp. 58-9161A isolate after 24 hrs by broth microdilution method; how it was run: as §1
Streptococcus [35] = assay: Antibacterial activity against erythromycin and clindamycin-resistant beta-haemolytic sStreptococcus 91-526D isolate after 24 hrs by broth microdilution method; how it was run: as §1
Streptococcus [36] = assay: Antibacterial activity against erythromycin-resistant and clindamycin-susceptible beta-haemolytic sStreptococcus 109-820D isolate after 24 hrs by broth microdilution method; how it was run: as §1
Streptococcus [37] = assay: Antibacterial activity against levofloxacin-resistant beta-haemolytic sStreptococcus 19-756A isolate after 24 hrs by broth microdilution method; how it was run: as §1
Streptococcus [38] = assay: Antibacterial activity against mupirocin-resistant viridans group sStreptococcus 32-2395A isolate after 24 hrs by broth microdilution method; how it was run: as §1
Streptococcus [39] = assay: Antibacterial activity against levafloxacin-resistant viridans group Streptococcus 107-6380A isolate after 24 hrs by broth microdilution method; how it was run: as §1
Streptococcus [40] = assay: Antibacterial activity against linezolid-resistant viridans group Streptococcus 27-2832A isolate after 24 hrs by broth microdilution method; how it was run: as §1
Streptococcus [41] = assay: Antibacterial activity against multidrug-resistant viridans group Streptococcus 58-1602D isolate after 24 hrs by broth microdilution method; how it was run: as §1

Q: How did the MIC (Staphylococcus aureus [1]) turn out when `CCCCCCCCCCCCO[C@@H]1O[C@@H](C)[C@H](O[C@@H]2O[C@@H](C)[C@H](OC(C)=O)[C@@H](O[C@@H]3O[C@@H](C)[C@H](OC(C)=O)[C@@H](O)[C@H]3OC(C)=O)[C@H]2O)[C@@H](O)[C@H]1O` was run?
A: Its MIC is 2 µg/mL (≈ 2.66 µM).

Q: What about the MIC (Staphylococcus aureus [2]) of the same molecule?
A: Its MIC is 8 µg/mL (≈ 10.7 µM).

Q: What about the MIC (Staphylococcus aureus [3]) of the same molecule?
A: Its MIC is 8 µg/mL (≈ 10.7 µM).

Q: And the MIC (Staphylococcus aureus [4])?
A: The MIC was 2 µg/mL (≈ 2.66 µM).

Q: What about the MIC (Staphylococcus aureus [5]) of the same molecule?
A: Its MIC is 2 µg/mL (≈ 2.66 µM).

Q: And the MIC [6]?
A: The MIC was 4 µg/mL (≈ 5.33 µM).

Q: And the MIC [7]?
A: The MIC was 4 µg/mL (≈ 5.33 µM).

Q: What about the MIC (Enterococcus faecalis [8]) of the same molecule?
A: The MIC was 4 µg/mL (≈ 5.33 µM).

Q: What about the MIC (Enterococcus faecium [9]) of the same molecule?
A: Its MIC is 2 µg/mL (≈ 2.66 µM).

Q: What about the MIC (Streptococcus pneumoniae [10]) of the same molecule?
A: Its MIC is 8 µg/mL (≈ 10.7 µM).

Q: And the MIC (Streptococcus pneumoniae [11])?
A: Its MIC is 8 µg/mL (≈ 10.7 µM).

Q: And the MIC (Corynebacterium jeikeium)?
A: Its MIC is over 32 µg/mL.

Q: And the MIC (Bacillus cereus)?
A: Its MIC is 2 µg/mL (≈ 2.66 µM).

Q: And the MIC (Streptococcus pyogenes)?
A: The MIC was 8 µg/mL (≈ 10.7 µM).

Q: And the MIC (Streptococcus mitis)?
A: Its MIC is 8 µg/mL (≈ 10.7 µM).

Q: What about the MIC (Pseudomonas aeruginosa) of the same molecule?
A: Its MIC is over 32 µg/mL.

Q: And the MIC (Escherichia coli)?
A: Its MIC is over 32 µg/mL.

Q: And the MIC (Staphylococcus aureus [12])?
A: The MIC was 2 µg/mL (≈ 2.66 µM).

Q: What about the MIC (Staphylococcus aureus [13]) of the same molecule?
A: The MIC was 2 µg/mL (≈ 2.66 µM).

Q: What about the MIC (Staphylococcus [14]) of the same molecule?
A: The MIC was 2 µg/mL (≈ 2.66 µM).

Q: And the MIC (Staphylococcus [15])?
A: The MIC was 2 µg/mL (≈ 2.66 µM).

Q: What about the MIC (Staphylococcus [16]) of the same molecule?
A: Its MIC is 2 µg/mL (≈ 2.66 µM).

Q: And the MIC (Enterococcus faecalis [17])?
A: Its MIC is 2 µg/mL (≈ 2.66 µM).

Q: And the MIC (Enterococcus faecalis [18])?
A: The MIC was 2 µg/mL (≈ 2.66 µM).

Q: What about the MIC (Enterococcus faecalis [19]) of the same molecule?
A: The MIC was 2 µg/mL (≈ 2.66 µM).

Q: And the MIC (Enterococcus faecalis [20])?
A: Its MIC is 2 µg/mL (≈ 2.66 µM).

Q: What about the MIC (Enterococcus faecium [21]) of the same molecule?
A: Its MIC is 2 µg/mL (≈ 2.66 µM).

Q: And the MIC (Enterococcus faecium [22])?
A: Its MIC is 2 µg/mL (≈ 2.66 µM).

Q: And the MIC (Enterococcus faecium [23])?
A: Its MIC is 2 µg/mL (≈ 2.66 µM).

Q: What about the MIC (Enterococcus faecium [24]) of the same molecule?
A: Its MIC is 2 µg/mL (≈ 2.66 µM).

Q: What about the MIC (Bacillus sp. [25]) of the same molecule?
A: Its MIC is 2 µg/mL (≈ 2.66 µM).

Q: And the MIC (Bacillus sp. [26])?
A: Its MIC is 2 µg/mL (≈ 2.66 µM).

Q: What about the MIC (Bacillus sp. [27]) of the same molecule?
A: The MIC was 2 µg/mL (≈ 2.66 µM).

Q: And the MIC (Streptococcus pneumoniae [28])?
A: Its MIC is 4 µg/mL (≈ 5.33 µM).

Q: What about the MIC (Streptococcus pneumoniae [29]) of the same molecule?
A: Its MIC is 4 µg/mL (≈ 5.33 µM).

Q: And the MIC (Streptococcus pneumoniae [30])?
A: Its MIC is 4 µg/mL (≈ 5.33 µM).

Q: And the MIC (Streptococcus pneumoniae [31])?
A: Its MIC is 4 µg/mL (≈ 5.33 µM).

Q: And the MIC (Corynebacterium sp. [32])?
A: Its MIC is 8 µg/mL (≈ 10.7 µM).

Q: And the MIC (Corynebacterium sp. [33])?
A: The MIC was 8 µg/mL (≈ 10.7 µM).

Q: And the MIC (Corynebacterium sp. [34])?
A: The MIC was 8 µg/mL (≈ 10.7 µM).

Q: What about the MIC (Streptococcus [35]) of the same molecule?
A: Its MIC is 4 µg/mL (≈ 5.33 µM).

Q: What about the MIC (Streptococcus [36]) of the same molecule?
A: Its MIC is 4 µg/mL (≈ 5.33 µM).

Q: What about the MIC (Streptococcus [37]) of the same molecule?
A: Its MIC is 4 µg/mL (≈ 5.33 µM).

Q: And the MIC (Streptococcus [38])?
A: The MIC was 4 µg/mL (≈ 5.33 µM).

Q: And the MIC (Streptococcus [39])?
A: The MIC was 4 µg/mL (≈ 5.33 µM).

Q: What about the MIC (Streptococcus [40]) of the same molecule?
A: Its MIC is 4 µg/mL (≈ 5.33 µM).

Q: And the MIC (Streptococcus [41])?
A: Its MIC is 4 µg/mL (≈ 5.33 µM).
